{"data": "Published values gathered from unrelated publications", "effect on": "cell growth or viability", "note": "pIC50: −log10 of the molar value."}
{"Compound": "O=C1C(=Nc2ccccc2I)c2ccccc2N1Cc1cccc(Cl)c1", "cell line": "L02", "technique": "MTT", "time": "48 h", "pIC50": 4.72}
{"Compound": "CC1=CC(=O)c2ccccc2C1=O", "cell line": "MOLT-3", "technique": "XTT", "pIC50": 4.99}
{"Compound": "CCOc1cc2ncc(C#N)c(Nc3ccc(OCc4ccccn4)c(Cl)c3)c2cc1NC(=O)/C=C/CN(C)C", "cell line": "HCC1419", "technique": "ATP luminescence", "pIC50": 7.85}
{"Compound": "CC(C)(C)c1cnc(CSc2cnc(NC(=O)C3CCN(C(=O)CCCCCCCN4Cc5cc6c(cc5C4)C(=O)N(C4CCC(=O)NC4=O)C6=O)CC3)s2)o1 (stereo not drawn)", "cell line": "REH", "technique": "MTT", "pIC50": 8.18}
{"Compound": "O=C1Nc2ccccc2C1=Nc1ccc(Cl)cc1", "cell line": "L02", "technique": "MTT", "time": "48 h", "pIC50": 4.55}
{"Compound": "O=C(NO)c1ccc(Cn2cnc3c(Nc4ccc(F)c(Cl)c4)ncnc32)cc1", "cell line": "NALM-6", "technique": "MTT", "time": "72 h", "pIC50": 5.69}
{"Compound": "COc1cccc2c1cc1c3c(cc4c(c32)OCO4)C(=O)N1C", "cell line": "MOLT-3", "technique": "XTT", "time": "75 h", "pIC50": 4.30}
{"Compound": "CC(C)c1cccc(C(C)C)c1N=C1C(=O)N(Cc2cccc(Cl)c2)c2ccccc21", "cell line": "L02", "technique": "MTT", "time": "48 h", "pIC50": 4.14}
{"Compound": "CC1=CC(=O)C(C(C)C)=CC1=O", "cell line": "PANC-1", "technique": "SRB", "time": "48 h", "pIC50": 5.05}
{"Compound": "CCc1ccc(N=C2C(=O)N(Cc3ccccc3)c3ccccc32)cc1", "cell line": "L02", "technique": "MTT", "time": "48 h", "pIC50": 4.06}
{"Compound": "C(=N\\Nc1cc(N/N=C/c2ccc3ccccc3n2)nc(-c2ccccc2)n1)/c1ccc2ccccc2n1", "cell line": "L02", "technique": "MTT", "time": "48 h", "pIC50": "< 4.00"}
{"Compound": "COc1cccc2c1C(=O)c1c(O)c3c(c(O)c1C2=O)C[C@@](O)(C(=O)CO)C[C@@H]3O[C@H]1C[C@H](N)[C@H](O)[C@H](C)O1", "cell line": "MOLT-3", "technique": "XTT", "time": "75 h", "pIC50": 7.34}
{"Compound": "COc1c(Cl)cccc1Nc1c(-c2ccncc2OC[C@@H]2COCCO2)[nH]c2c1C(=O)NCC2", "cell line": "HCC1419", "technique": "ATP luminescence", "pIC50": 8.19}
{"Compound": "COc1ccc(Nc2ncnc3c2ncn3Cc2ccc(C(=O)Nc3ccccc3N)cc2)cc1", "cell line": "NALM-6", "technique": "MTT", "time": "72 h", "pIC50": 5.11}
{"Compound": "Cc1ncsc1-c1ccc([C@H](C)NC(=O)[C@@H]2C[C@@H](O)CN2C(=O)[C@@H](NC(=O)CN2CCN(c3cc(-c4ccccc4O)nnc3N)CC2)C(C)(C)C)cc1", "cell line": "NCI-H1944", "technique": "ATP luminescence", "time": "7 days", "pIC50": 6.67}
{"Compound": "O=C(NO)c1ccc(Cn2cnc3c(Nc4ccc(Br)cc4F)ncnc32)cc1", "cell line": "NALM-6", "technique": "MTT", "time": "72 h", "pIC50": 5.67}
{"Compound": "CN1C(=O)C(=O)c2cc3c(c4c2c1cc1ccccc14)OCO3", "cell line": "MOLT-3", "technique": "XTT", "time": "75 h", "pIC50": 4.69}
{"Compound": "COc1ccc(Nc2ncnc3c2ncn3Cc2ccc(C(=O)NO)cc2)cc1", "cell line": "NALM-6", "technique": "MTT", "time": "72 h", "pIC50": 5.70}
{"Compound": "CC(C)c1cccc(C(C)C)c1N=C1C(=O)Nc2ccccc21", "cell line": "L02", "technique": "MTT", "time": "48 h", "pIC50": 4.50}
{"Compound": "COc1cccc2c1C(=O)c1c(O)c3c(c(O)c1C2=O)C[C@@](O)(C(=O)CO)C[C@@H]3O[C@H]1C[C@H](N)[C@H](O)[C@H](C)O1", "cell line": "CAL-51", "technique": "ATP luminescence", "time": "72 h", "pIC50": 6.92}
{"Compound": "C=CCN1C(=O)C(=Nc2cccc(C)c2)c2ccccc21", "cell line": "L02", "technique": "MTT", "time": "48 h", "pIC50": 4.85}
{"Compound": "Nc1nnc(-c2ccccc2O)cc1N1CC2CCC(C1)N2c1ccnc(F)c1", "cell line": "NCI-H1944", "technique": "ATP luminescence", "time": "7 days", "pIC50": "< 6.00"}
{"Compound": "O=C1C(=Nc2ccc(Cl)cc2Br)c2ccccc2N1Cc1ccc(Br)cc1", "cell line": "L02", "technique": "MTT", "time": "48 h", "pIC50": 5.11}
{"Compound": "C(=N\\Nc1cc(N/N=C/c2ccc3ccccc3n2)ncn1)/c1ccc2ccccc2n1", "cell line": "L02", "technique": "MTT", "time": "48 h", "pIC50": "< 4.00"}
